# Measured values pooled from the literature.
# Protocols differ between the studies behind these lines.
# Target: Phosphatidylinositol 4-phosphate 5-kinase type-1 gamma (PIP5K1C, Homo sapiens, UniProt O60331)
Compound,read-out,method,concentration,remaining binding [%]
C[C@@H]1CCN(c2nccc(-c3cnn4ncccc34)n2)C1,binding,,1 µM,99
O=C(c1ccc(Nc2ncc(Cl)c(-c3cc4ccccc4s3)n2)cc1)N1CCC(N2CCCC2)CC1,binding,competition with immobilised ligand,1 µM,53
CNC(=O)Nc1ccc2c(c1)CC[C@@]21OC(=O)N(CC(=O)N(Cc2ccc(F)cc2)[C@@H](C)C(F)(F)F)C1=O,cell-free assay,competition with immobilised ligand,1 µM,100
O=C(Nc1c[nH]nc1C(=O)NC1CCNCC1)c1cc(F)cc(F)c1,binding,competition with immobilised ligand,1 µM,87
N[C@H]1CCN(c2nccc(-c3cnn4ncccc34)n2)C1,binding,,1 µM,63
O=C(NCCCN1CCOCC1)c1ccc(Nc2ncc(Cl)c(-c3ccc(Cl)s3)n2)cc1,binding,competition with immobilised ligand,1 µM,59
COc1ccc2c(c1)O[C@H](c1ccc(OC)c(OC)c1)C[C@@H]2NC(=O)C1(c2ccc3c(c2)OC(F)(F)O3)CC1,cell-free assay,competition with immobilised ligand,1 µM,100
COc1cnc(Nc2cccc(S(N)(=O)=O)c2)nc1N1CCN(c2ccccc2)CC1,binding,competition with immobilised ligand,1 µM,100
CN(C(=O)c1ccccc1)c1cc(N(C)c2ccc3c(c2)CCc2ccc(C(=O)NCCN4CCOCC4)cc2C3=O)ccc1F,cell-free assay,competition with immobilised ligand,1 µM,80
c1cncc(-c2cccc(Nc3nccc(NC4CCCCC4)n3)c2)c1,binding,competition with immobilised ligand,10 µM,0
CN(c1nccc(-c2cnn3ncccc23)n1)C1CC1,binding,,1 µM,100
COc1cccc(CNC(=O)c2nc3scc(COCc4ccc(C(=O)O)cc4)c3c(=O)[nH]2)c1,cell-free assay,competition with immobilised ligand,1 µM,63.7
CN(C)c1nccc(-c2cnc3ncccn23)n1,binding,,1 µM,100
O=C(c1ccc(Nc2ncc(Cl)c(-c3ccc(Cl)s3)n2)cc1)N1CCC(N2CCCC2)CC1,binding,competition with immobilised ligand,1 µM,72
CC1CCCN1c1nccc(-c2cnn3ncccc23)n1 (stereo not drawn),binding,,1 µM,74
C[C@@]1(Cc2ccc(C#N)cc2)C(=O)N(c2cc(Cl)cc(Cl)c2)c2ncc(C(=O)NC3(c4nc(C5CCC5)no4)CC3)n21,cell-free assay,competition with immobilised ligand,1 µM,100
F[C@@H]1CCN(c2nccc(-c3cnn4ncccc34)n2)C1,binding,,1 µM,100
Cc1nc(C2CCN(C(=O)c3ccc(OC(F)(F)F)cc3N)CC2)c2ncc(N3CCN(C)CC3)cc2n1,cell-free assay,competition with immobilised ligand,1 µM,94
